Data on 14 compounds can be found in PubChem BioAssay.

Calls of active or inactive are those of the source. Unless noted, no stated cut-off is given here; in the data, active means inhibition above about 30%; inactive means the rest.

Assay [1] can be described thus: Her2 expression decrease, cell viability multiplex – SKBR3 breast tumor cells, AlphaScreen, ATP viability, primary screen (AID 461;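 active means Her2 level under about 52% in both replicate screens, with viability over 70% of control, limit read from the data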;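 on Her2 level: lower value means less Her2 protein in the cells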;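 on viability: percent of carrier control wells set as 100% viability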). The following applies: SKBR3 Her2 protein level, 18-24 h, measured here: SKBR3 viability, ATP luminescence, at 10 µM. A general note: In Alpha technology, singlet oxygen from a donor bead excites a nearby acceptor bead.
Assay [2] has as its target Receptor tyrosine-protein kinase erbB-2 (Homo sapiens) (UniProt P04626). The assay is described as above. Conditions: 18-24 h, at 10 µM, stronger effect = lower value.
Assay [3] is described as follows: reduced viability of SK-BR-3 breast cancer cells – cell-based, 24 h, human, pilot screen (AID 572;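 active means viability at or below 10% of carrier control in both of two separate runs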;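 further: compound exposure lasted between 18 and 24 h rather than exactly 24 h; 100% = carrier-treated control wells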). The following applies: SK-BR-3 viability, CellTiter-Glo luminescence, at 10 µM, stronger effect = lower value. On the technique in general: ATP-based viability assays read luminescence as a measure of living cells.
The nature of assay [4]: HUVEC growth inhibition – cell-based, human, primary screen (AID 575;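 active means viability at or below 30% in both replicate assays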;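 further: 100% = median of untreated cell wells with 0.1% DMSO on each plate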). Conditions: HUVEC proliferation, CellTiter-Glo luminescence, 72 h; at 10 µM; stronger effect = lower value. The method, boiled down:
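System – primary HUVEC, no more than 12 passages · Medium – Low-serum (2% FBS) EBM, supplemented · Times – 72 h exposure, 37 °C, 5% CO2, 30 min RT equilibration · Measured by – luminescent ATP assay · Read-out – % viability relative to median vehicle-well signal on each plate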

Assay [5] in a line: H69AR cell proliferation blockers – human, duplicate replicates, primary screen (AID 580;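 active means viability at or under a set limit in both replicates, limit being median viability minus 3 SD, cut at about 48% in these data, passing the limit was not always enough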;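 further: 100% = mean luminescence of untreated wells and 0% = no signal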). The following applies: H69AR lung tumor cells viability, ATP luminescence, 72 h; at 10 µM; stronger effect = lower value.
A short description of assay [6]: MRP1 drug-resistance reversers in H69AR cells – cell-based, doxorubicin co-treatment, pilot screen (AID 601;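 active means viability loss from added drug above about 55%, and viability with drug at most 40%, in both replicates, limit read from the data, passing the limit was not always enough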). The following applies: CellTiter-Glo, 72 h, at 10 µM; for differential viability (reversal): stronger effect = higher value.
Assay [7] is described as follows: yeast transport mutant growth inhibition pilot in 384-well plates, post-Golgi transport modulator project (AID 636; in the data active means inhibition above about 31%). Conditions: absorbance 615 nm, about 18 h, stronger effect = higher value.
A short description of assay [8]: growth suppression of yeast trafficking mutant, preliminary HTS, modulators of trafficking downstream of Golgi apparatus project, 1536-format plate, OD 615 nm (AID 637). Conditions: yeast transport mutant growth, absorbance 615 nm, 18 h; stronger effect = higher value.
The mark [9] stands for this setting: H69AR cells + 2 uM doxorubicin, measured here: viability with 2 uM doxorubicin, stronger effect = lower value.
The mark [10] stands for this setting: H69AR cells, compound alone cytotoxicity.

Chain of Receptor tyrosine-protein kinase erbB-2 (Homo sapiens) (P04626 whole entry, looked up): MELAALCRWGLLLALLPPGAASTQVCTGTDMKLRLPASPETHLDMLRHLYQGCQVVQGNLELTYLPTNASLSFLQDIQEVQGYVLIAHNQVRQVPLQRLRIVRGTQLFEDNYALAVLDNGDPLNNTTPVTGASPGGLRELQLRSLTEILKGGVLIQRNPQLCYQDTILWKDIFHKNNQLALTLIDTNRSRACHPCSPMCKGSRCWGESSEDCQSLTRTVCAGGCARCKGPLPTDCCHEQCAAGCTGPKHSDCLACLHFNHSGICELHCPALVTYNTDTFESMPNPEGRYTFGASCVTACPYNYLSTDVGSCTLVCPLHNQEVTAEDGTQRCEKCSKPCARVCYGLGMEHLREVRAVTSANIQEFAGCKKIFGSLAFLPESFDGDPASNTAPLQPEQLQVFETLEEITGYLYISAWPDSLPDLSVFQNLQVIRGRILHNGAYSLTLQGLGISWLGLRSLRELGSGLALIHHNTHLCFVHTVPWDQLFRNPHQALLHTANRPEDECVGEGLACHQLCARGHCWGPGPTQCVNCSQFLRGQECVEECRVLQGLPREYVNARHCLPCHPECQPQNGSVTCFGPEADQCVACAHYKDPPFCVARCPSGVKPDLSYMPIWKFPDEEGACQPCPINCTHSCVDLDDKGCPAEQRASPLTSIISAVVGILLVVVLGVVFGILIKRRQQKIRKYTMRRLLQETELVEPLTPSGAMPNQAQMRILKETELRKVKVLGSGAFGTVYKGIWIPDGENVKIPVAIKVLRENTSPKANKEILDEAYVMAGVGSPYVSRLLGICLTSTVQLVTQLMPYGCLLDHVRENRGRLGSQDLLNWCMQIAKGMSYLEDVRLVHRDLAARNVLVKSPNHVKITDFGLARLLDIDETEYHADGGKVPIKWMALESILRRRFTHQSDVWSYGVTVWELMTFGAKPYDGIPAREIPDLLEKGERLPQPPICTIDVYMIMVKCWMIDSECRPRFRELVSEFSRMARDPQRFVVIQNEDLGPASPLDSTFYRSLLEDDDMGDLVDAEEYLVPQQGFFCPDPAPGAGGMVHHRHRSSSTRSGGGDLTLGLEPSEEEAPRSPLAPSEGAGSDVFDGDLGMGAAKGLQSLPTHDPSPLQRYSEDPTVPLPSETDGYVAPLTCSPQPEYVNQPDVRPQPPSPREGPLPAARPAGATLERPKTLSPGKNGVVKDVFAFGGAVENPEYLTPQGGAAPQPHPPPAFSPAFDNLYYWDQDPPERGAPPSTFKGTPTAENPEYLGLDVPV

With `Cc1oc(-c2ccccc2F)nc1CS(=O)(=O)CC(=O)NCc1ccco1`, the viability (commonly a read-out of living cells in per cent, often relative to untreated cells) in assay [1] was 116%; in assay [3], 116% (inactive); in assay [4] it was 85.9% (inactive); in assay [5] it was 93.8% (inactive); in assay [6] (setting [9]), 86.8%; in assay [6] (setting [10]), 93.8%. Moreover, the Her2 level in assay [2] was 124% (inactive). Besides, the differential viability (reversal) in assay [6] (H69AR cells + 2 uM doxorubicin) was 7.03% (inactive). The values for the inhibition in assay [7] and in assay [8] were -3.2% (inactive) and -2.62% (inactive), respectively.
As for `Cc1ccc(O)c(C(CC(=O)N2CCCC2)c2ccccc2)c1` (stereo not given), the viability was 89% in assay [1]; 89% (inactive) in assay [3]; 92.4% (inactive) in assay [4]; 94.8% (inactive) in assay [5]; 82.5% in assay [6] (setting [9]); 94.8% in assay [6] (setting [10]). In addition, in assay [2], the Her2 level was 101% (inactive). For the same compound, the differential viability (reversal) in assay [6] (H69AR cells + 2 uM doxorubicin) was 12.3% (inactive). Further, the inhibition – broadly, the relative decrease from the control value, in per cent – was -0.38% (inactive) in assay [7] and -6.83% (inactive) in assay [8].
As for `CCCCCC1CC(CC(=O)O)C(=O)O1` (stereo not given), the viability was 100% in assay [1]; 100% (inactive) in assay [3]; 82.5% (inactive) in assay [4]; 104% (inactive) in assay [5]; 96.2% in assay [6] (setting [9]); 104% in assay [6] (setting [10]). In addition, the Her2 level in assay [2] was 96% (inactive). Further, the differential viability (reversal) in assay [6] (H69AR cells + 2 uM doxorubicin) was 7.44% (inactive). In addition, the inhibition is -4.87% (inactive) in assay [7] and 7.67% (inactive) in assay [8].
Take `COc1ccc2c(c1)cc(C(=O)O)n2C`: the viability in assay [1] was 92.5%; in assay [3] it was 92.5% (inactive); in assay [4], 102% (inactive); in assay [5], 98.7% (inactive); in assay [6] (setting [9]), 89.9%; in assay [6] (setting [10]) it was 98.7%. The Her2 level in assay [2] was 73% (inactive). In addition, the differential viability (reversal) in assay [6] (H69AR cells + 2 uM doxorubicin) was 8.84% (inactive). Besides, the inhibition in assay [7] was -5.39% (inactive); in assay [8], -5.67% (inactive).
With `N#Cc1c(N)nc2c(c1-c1ccncc1)CCCCC2`, the viability in assay [1] was 102%; in assay [3], 102% (inactive); in assay [4] it was 78.2% (inactive); in assay [5], 90.7% (inactive); in assay [6] (setting [9]) it was 94%; in assay [6] (setting [10]), 90.7%. Further, the Her2 level in assay [2] was 86.5% (inactive). The differential viability (reversal) in assay [6] (H69AR cells + 2 uM doxorubicin) was -3.37% (inactive). For the same compound, the inhibition in assay [7] is -4.4% (inactive); in assay [8] it was 4.43% (inactive).
With `Cc1nnc(SCC(=O)N2CC(=O)Nc3ccccc32)n1-c1ccccc1`, the viability was 93% in assay [1]; 93% (inactive) in assay [3]; 102% (inactive) in assay [4]; 97% (inactive) in assay [5]; 94.3% in assay [6] (setting [9]); 97% in assay [6] (setting [10]). The Her2 level in assay [2] was 90% (inactive). Further, in assay [6] (H69AR cells + 2 uM doxorubicin), the differential viability (reversal) was 2.75% (inactive). Further, the inhibition in assay [7] was -4.53% (inactive); in assay [8], 4.84% (inactive).
With `CCC1(NC(C)=O)CC2CC1CC2NC(C)=O` (stereo not given), the viability was 94.5% in assay [1]; 94.5% (inactive) in assay [3]; 107% (inactive) in assay [4]; 100% (inactive) in assay [5]; 89.1% in assay [6] (setting [9]); 100% in assay [6] (setting [10]). Also, in assay [2], the Her2 level was 100% (inactive). In addition, in assay [6] (H69AR cells + 2 uM doxorubicin), the differential viability (reversal) is 11% (inactive). For the same compound, the figures for the inhibition in assay [7] and in assay [8] were -3.2% (inactive) and -5.74% (inactive), respectively.
For the compound `CCOC(=O)N1CCC(N2C(=O)c3ccc(C(=O)NCc4ccco4)cc3C2=O)CC1`, the viability in assay [1] is 95.5%; in assay [3], 95.5% (inactive); in assay [4], 79.6% (inactive); in assay [5] it was 85.9% (inactive); in assay [6] (setting [9]), 81%; in assay [6] (setting [10]), 85.9%. Moreover, the Her2 level in assay [2] is 94% (inactive). For the same compound, the differential viability (reversal) in assay [6] (H69AR cells + 2 uM doxorubicin) is 4.97% (inactive). Besides, the inhibition in assay [7] was 0% (inactive); in assay [8], -0.17% (inactive).
As to `CCCN1CCN(CCCNC(=O)Cn2nc(-c3ccc(Cl)cc3)ccc2=O)CC1`, the viability in assay [1] was 86%; in assay [3], 86% (inactive); in assay [4] it was 104% (inactive); in assay [5], 101% (inactive); in assay [6] (setting [9]), 90.6%; in assay [6] (setting [10]), 101%. The Her2 level in assay [2] was 93.5% (inactive). The differential viability (reversal) in assay [6] (H69AR cells + 2 uM doxorubicin) was 10.3% (inactive). Besides, the results for the inhibition in assay [7] and in assay [8] were -2.76% (inactive) and 2.42% (inactive), respectively.
On to `COc1ccccc1-c1nc(C#N)c(N2CCN(c3ccccc3)CC2)o1`, for which the viability was 104% in assay [1]; 104% (inactive) in assay [3]; 70.4% (inactive) in assay [4]; 89.8% (inactive) in assay [5]; 79.6% in assay [6] (setting [9]); 89.8% in assay [6] (setting [10]). Moreover, the Her2 level in assay [2] is 79.5% (inactive). For the same compound, in assay [6] (H69AR cells + 2 uM doxorubicin), the differential viability (reversal) is 10.2% (inactive). Also, the inhibition in assay [7] was -3.68% (inactive); in assay [8], 3.65% (inactive).
On to `O=C(O)CCCC(=O)NCCc1ccncc1`, for which the viability is 98% in assay [1]; 98% (inactive) in assay [3]; 97% (inactive) in assay [4]; 107% (inactive) in assay [5]; 98.5% in assay [6] (setting [9]); 107% in assay [6] (setting [10]). The Her2 level in assay [2] was 89% (inactive). In assay [6] (H69AR cells + 2 uM doxorubicin), the differential viability (reversal) was 7.97% (inactive). In addition, the inhibition is -1.84% (inactive) in assay [7] and -1.27% (inactive) in assay [8].
Take `CCOc1ccc(C(=O)OCc2nnc(-c3cccs3)o2)cc1OC`: the viability in assay [1] is 106%; in assay [3], 106% (inactive); in assay [4], 116% (inactive); in assay [5] it was 99.9% (inactive); in assay [6] (setting [9]), 74%; in assay [6] (setting [10]), 99.9%. Also, in assay [2], the Her2 level was 96% (inactive). In assay [6] (H69AR cells + 2 uM doxorubicin), the differential viability (reversal) was 25.9% (inactive). The inhibition in assay [7] was -3.12% (inactive); in assay [8], 2.38% (inactive).
In the case of `CCOc1ccc2nc(SCC#N)c(C#N)cc2c1`, the viability is 93% in assay [1]; 93% (inactive) in assay [3]; 104% (inactive) in assay [4]; 100% (inactive) in assay [5]; 84% in assay [6] (setting [9]); 100% in assay [6] (setting [10]). For the same compound, the Her2 level in assay [2] was 106% (inactive). In assay [6] (H69AR cells + 2 uM doxorubicin), the differential viability (reversal) is 16.1% (inactive). For the same compound, the values for the inhibition in assay [7] and in assay [8] were -3.2% (inactive) and -0.32% (inactive), respectively.
Regarding `COc1ccc(C(=O)OC(COc2ccccc2)Cn2ccnc2)cc1` (stereo not given), the viability in assay [1] is 83%; in assay [3], 83% (inactive); in assay [4] it was 79.6% (inactive); in assay [5], 94.7% (inactive); in assay [6] (setting [9]) it was 85.1%; in assay [6] (setting [10]), 94.7%. The Her2 level in assay [2] is 97% (inactive). The differential viability (reversal) in assay [6] (H69AR cells + 2 uM doxorubicin) is 9.57% (inactive). For the same compound, the figures for the inhibition in assay [7] and in assay [8] were 100% (active) and 95.5% (active), respectively.
